Data set [1] can be described thus: Cytotoxicity against human HeLa cells after 24 hrs by [3H]hypoxanthine incorporation assay. The format is cell-based. Particulars: read-out: ED50. The method, boiled down:
(§1)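 HeLa cells grown in RPMI 1640 with 25 mM Hepes, 30 mM NaHCO3 and 5% fetal calf serum. After trypsinization, cells were seeded at 2×10^4 cells/well. Compounds were taken from 10 mg/mL DMSO stocks and diluted in serum-free medium to final 100–0.02 μg/mL (DMSO ≤1% final). Growth was read by [3H]-hypoxanthine incorporation at 24 and 72 h against untreated wells. Three experiments, each in triplicate.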

Data set [2] is described as follows: Cytotoxicity against human HeLa cells after 72 hrs by [3H]hypoxanthine incorporation assay. The class given is cell-based. Particulars: read-out: ED50. An outline of the steps:
as §1

In data set [3] the test system is Plasmodium falciparum. The data set is described as follows: Antiplasmodial activity after 24 hrs against chloroquine-sensitive Plasmodium falciparum Nigerian by [3H]hypoxanthine uptake. The format is functional, organism-based. An outline of the steps:
(§2)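 P. falciparum continuously cultured in human O± red cells, 1% hematocrit, RPMI 1640 with 25 mM Hepes, 30 mM NaHCO3, 5% human AB+ serum. Cultures synchronized daily by gelatine flotation and 5% sorbitol lysis. Tested mostly at ring stage, 0.5-1% parasitemia. DMSO stocks diluted serum-free to final 50-0.01 µg/mL (DMSO ≤1%). Three experiments in triplicate. IC50 read graphically from concentration versus percent inhibition curves.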

Data set [4] is described as follows: Selectivity index, ratio of ED50 for human HeLa cells to IC50 for Plasmodium falciparum Nigerian after 24 hrs by [3H]hypoxanthine incorporation assay. The format is functional. An outline of the steps:
(§3)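 Ratio of HeLa ED50 to P. falciparum Nigerian-strain IC50 at the same exposure time (24 or 72 h). For the parasite, ring-stage cultures synchronized by gelatine flotation and sorbitol were used at 0.5–1% parasitemia and 1% hematocrit in human red cells with 5% AB+ serum. Compounds ran at final 50–0.01 μg/mL. Growth was read by [3H]-hypoxanthine incorporation, and IC50 was read graphically from inhibition curves.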

Data set [5] in a line: Selectivity index, ratio of ED50 for human HeLa cells to IC50 for Plasmodium falciparum Nigerian after 72 hrs by [3H]hypoxanthine incorporation assay. The class given is functional. An outline of the steps:
as §3

Data set [6] relates to Plasmodium falciparum. The data set can be described thus: Antiplasmodial activity after 72 hrs against chloroquine-sensitive Plasmodium falciparum Nigerian by [3H]hypoxanthine uptake. The format is functional, organism-based. An outline of the steps: as §2
Data set [7] has as its system Plasmodium falciparum. The data set can be described thus: Antiplasmodial activity against chloroquine-resistant Plasmodium falciparum FcM29 after 72 hrs by [3H]hypoxanthine uptake. The format is functional, organism-based. An outline of the steps: as §2
The test system of data set [8] is Plasmodium falciparum. The data set is described as follows: Antiplasmodial activity after 24 hrs against chloroquine-resistant Plasmodium falciparum FcM29 by [3H]hypoxanthine uptake. The class given is functional, organism-based. An outline of the steps: as §2

The term IC50 denotes the concentration that inhibits the measured activity by half. The low end stands for greater potency, the high end for weaker potency.

`CCN(CC)CCCC(C)Nc1ccnc2cc(Cl)ccc12` (centres undefined) [CHLOROQUINE PHOSPHATE]: the CC50 at 24 h in data set [1] is more than 100 µM. Moreover, the CC50 at 72 h in data set [2] was more than 100 µM.
With `CC(C)=CCc1c(O)cc2c(c1O)c(=O)c1c(CC=C(C)C)ccc(O)c1n2C`, the IC50 amounted to 5.3 µM with Plasmodium falciparum [3], 5.6 µM with Plasmodium falciparum [6], 7.1 µM with Plasmodium falciparum [7] and 7.9 µM in the data set with Plasmodium falciparum [8]. For the same compound, the results for the Ratio in data set [4] and in data set [5] were 9 and 9.4, respectively. Further, the CC50 at 24 h in data set [1] came to 47.2 µM. Also, the CC50 at 72 h in data set [2] turned out to be 52.2 µM.
On to `COc1c(O)cc(O)c2c(=O)c3cccc(O)c3n(C)c12` [CITRUSININE-II], for which the IC50 stood at 33 µM in the data set with Plasmodium falciparum [3], 20.1 µM with Plasmodium falciparum [6], 20.5 µM in the data set with Plasmodium falciparum [7] and 27.1 µM in the data set on Plasmodium falciparum [8]. Also, the Ratio was 0.5 in data set [4] and 1.8 in data set [5]. Moreover, in data set [1], the CC50 at 24 h is 16.8 µM. Besides, the CC50 at 72 h in data set [2] worked out at 35.1 µM.
As to `COc1c(O)c(CC=C(C)C)c(O)c2c(=O)c3cccc(O)c3n(C)c12` [GLYCOCITRINE-IV], the IC50 worked out at 2.5 µM with Plasmodium falciparum [3], 2.5 µM in the data set on Plasmodium falciparum [6], 2.3 µM in the data set with Plasmodium falciparum [7] and 2 µM with Plasmodium falciparum [8]. For the same compound, the results for the Ratio in data set [4] and in data set [5] were 0.3 and 2.1, respectively. For the same compound, the CC50 at 24 h in data set [1] was found to be 0.71 µM. For the same compound, the CC50 at 72 h in data set [2] was 5.3 µM.
With `Cn1c2c(O)cccc2c(=O)c2c(O)cc3c(c21)C=CC(C)(C)O3`, the IC50 in the data set with Plasmodium falciparum [3] amounted to 11.1 µM; with Plasmodium falciparum [6] it was 8.7 µM; in the data set on Plasmodium falciparum [7], 6.8 µM; in the data set on Plasmodium falciparum [8], 10.2 µM. For the same compound, the Ratio is reported as 7.7 in data set [4] and 9 in data set [5]. In addition, the CC50 at 24 h in data set [1] amounted to 85.5 µM. The CC50 at 72 h in data set [2] was 78 µM.

The record behind these values is ChEMBL document CHEMBL1156343, “Bioactive acridone alkaloids from Swinglea glutinosa” (J Nat Prod, 2001).
